# Assay results: ChEMBL document CHEMBL4190288, “Bioactive Azaphilone Derivatives from the Fungus Talaromyces aculeatus” (J Nat Prod, 2017)
# Activity calls are given as the source filed them. No cut-off for these calls is given here.
# Target: Alpha glucosidase (Homo sapiens, UniProt O43451+P10253+P14410+Q2M2H8)
# Assay: Inhibition of alpha-glucosidase (unknown origin) using p-nitrophenyl glycoside as substrate treated 20 mins post substrate addition measured for 1 min by spectrophotometric analysis
# Assay type: protein assay
# Procedure, shortened: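 In vitro α-glucosidase inhibition measured by a previously referenced procedure.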
row,SMILES,IC50 [µM]
1,Cc1cc(O)cc(O)c1C(=O)O[C@H]1[C@@H]2COC(/C=C/[C@H](C)O)=CC2=CC(=O)[C@@]1(C)O,78.6
2,C/C=C/C1=CC2=CC(=O)[C@@](C)(OC(=O)c3c(C)cc(O)cc3O)C(=O)C2=CO1,> 200
3,COC(=O)CCC1=CC2=CC(=O)[C@@](C)(O)[C@@H](OC(=O)c3c(C)cc(O)cc3O)[C@@H]2CO1,> 200
4,Cc1cc(O)cc(O)c1C(=O)O[C@H]1[C@@H]2COC(/C=C/C(=O)O)=CC2=CC(=O)[C@@]1(C)O,> 200
5,Cc1cc(O)cc(O)c1C(=O)O[C@H]1[C@@H]2COC(/C=C/CO)=CC2=CC(=O)[C@@]1(C)O [PINOPHILIN B],> 200
6,C/C=C/C1=CC2=CC(=O)[C@@](C)(O)[C@@H](OC(=O)c3c(C)cc(O)cc3O)[C@@H]2CO1,> 200

# The remaining lines, values ahead:
row,IC50 [µM],SMILES
1,> 200,COC(=O)C1=CC2=CC(=O)[C@@](C)(O)[C@@H](OC(=O)c3c(C)cc(O)cc3O)[C@@H]2CO1
2,> 200,COC(OC)C1=CC2=CC(=O)[C@@](C)(O)[C@@H](OC(=O)c3c(C)cc(O)cc3O)[C@@H]2CO1
3,> 200,Cc1cc(O)cc(O)c1C(=O)O[C@]1(C)C(=O)C=C2C=C(/C=C/CO)OC=C2C1=O
4,22.9,Cc1cc(O)cc(O)c1C(=O)O[C@H]1[C@@H]2COC(/C=C/C=O)=CC2=CC(=O)[C@@]1(C)O
5,> 200,Cc1cc(O)cc(O)c1C(=O)O[C@H]1C2=COC(/C=C/CO)=CC2=CC(=O)[C@@]1(C)O

# Tested on: Vibrio anguillarum
# Assay: Antibacterial activity against Vibrio anguillarum after 18 hrs by broth dilution method
# Assay type: functional
# Procedure, shortened: (§1)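 Conventional broth dilution MIC assay run on a panel of Gram-positive strains (Micrococcus lysodeikticus, Bacillus cereus, Bacillus megaterium) and Gram-negative strains (Proteus vulgaris, Vibrio anguillarum, Vibrio parahaemolyticus). Ciprofloxacin served as the positive control.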
row,SMILES,MIC [µg/mL]
1,Cc1cc(O)cc(O)c1C(=O)O[C@H]1[C@@H]2COC(/C=C/[C@H](C)O)=CC2=CC(=O)[C@@]1(C)O,> 8.28
2,O=C(O)c1cn(C2CC2)c2cc(N3CCNCC3)c(F)cc2c1=O [CIPROFLOXACIN],0.199 to 0.52
3,C/C=C/C1=CC2=CC(=O)[C@@](C)(OC(=O)c3c(C)cc(O)cc3O)C(=O)C2=CO1,0.26
4,COC(=O)CCC1=CC2=CC(=O)[C@@](C)(O)[C@@H](OC(=O)c3c(C)cc(O)cc3O)[C@@H]2CO1,> 8.28
5,Cc1cc(O)cc(O)c1C(=O)O[C@H]1[C@@H]2COC(/C=C/C(=O)O)=CC2=CC(=O)[C@@]1(C)O,> 8.28
6,Cc1cc(O)cc(O)c1C(=O)O[C@H]1[C@@H]2COC(/C=C/CO)=CC2=CC(=O)[C@@]1(C)O [PINOPHILIN B],> 8.28
7,C/C=C/C1=CC2=CC(=O)[C@@](C)(O)[C@@H](OC(=O)c3c(C)cc(O)cc3O)[C@@H]2CO1,> 8.28

# Now from value to molecule:
row,MIC [µg/mL],SMILES
1,> 8.28,COC(=O)C1=CC2=CC(=O)[C@@](C)(O)[C@@H](OC(=O)c3c(C)cc(O)cc3O)[C@@H]2CO1
2,> 8.28,COC(OC)C1=CC2=CC(=O)[C@@](C)(O)[C@@H](OC(=O)c3c(C)cc(O)cc3O)[C@@H]2CO1
3,0.26,Cc1cc(O)cc(O)c1C(=O)O[C@H]1[C@@H]2COC(/C=C/C=O)=CC2=CC(=O)[C@@]1(C)O
4,> 8.28,Cc1cc(O)cc(O)c1C(=O)O[C@H]1C2=COC(/C=C/CO)=CC2=CC(=O)[C@@]1(C)O

# Tested on: Micrococcus luteus
# Assay: Antibacterial activity against Micrococcus lysodeikticus after 18 hrs by broth dilution method
row,MIC [µg/mL],SMILES
1,0.099,O=C(O)c1cn(C2CC2)c2cc(N3CCNCC3)c(F)cc2c1=O [CIPROFLOXACIN]

# Tested on: Bacillus cereus
# Assay: Antibacterial activity against Bacillus cereus after 18 hrs by broth dilution method
row,MIC [µg/mL],SMILES
1,0.43,O=C(O)c1cn(C2CC2)c2cc(N3CCNCC3)c(F)cc2c1=O [CIPROFLOXACIN]

# Tested on: Priestia megaterium
# Assay: Antibacterial activity against Bacillus megaterium after 18 hrs by broth dilution method
row,MIC [µg/mL],SMILES
1,1.66,O=C(O)c1cn(C2CC2)c2cc(N3CCNCC3)c(F)cc2c1=O [CIPROFLOXACIN]

# Tested on: Proteus vulgaris
# Assay: Antibacterial activity against Proteus vulgaris after 18 hrs by broth dilution method
row,MIC [µg/mL],SMILES
1,0.199,O=C(O)c1cn(C2CC2)c2cc(N3CCNCC3)c(F)cc2c1=O [CIPROFLOXACIN]

# Tested on: Vibrio parahaemolyticus
# Assay: Antibacterial activity against Vibrio parahaemolyticus after 18 hrs by broth dilution method
# Assay type: functional
# Procedure, shortened: as §1
row,SMILES,MIC [µg/mL]
1,O=C(O)c1cn(C2CC2)c2cc(N3CCNCC3)c(F)cc2c1=O [CIPROFLOXACIN],0.43

# Tested on: HL-60
# Assay: Cytotoxicity against human HL60 cells by MTT assay
# Assay type: functional, cell-based
# Procedure, shortened: (§2)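 Cytotoxicity tested on human HL-60, HeLa, A549 and K562 cell lines by a previously referenced method. Adriamycin was the positive control.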
row,SMILES,Activity
1,Cc1cc(O)cc(O)c1C(=O)O[C@H]1[C@@H]2COC(/C=C/[C@H](C)O)=CC2=CC(=O)[C@@]1(C)O,inactive
2,C/C=C/C1=CC2=CC(=O)[C@@](C)(OC(=O)c3c(C)cc(O)cc3O)C(=O)C2=CO1,inactive
3,COC(=O)C1=CC2=CC(=O)[C@@](C)(O)[C@@H](OC(=O)c3c(C)cc(O)cc3O)[C@@H]2CO1,inactive
4,COC(=O)CCC1=CC2=CC(=O)[C@@](C)(O)[C@@H](OC(=O)c3c(C)cc(O)cc3O)[C@@H]2CO1,inactive
5,COC(OC)C1=CC2=CC(=O)[C@@](C)(O)[C@@H](OC(=O)c3c(C)cc(O)cc3O)[C@@H]2CO1,inactive
6,Cc1cc(O)cc(O)c1C(=O)O[C@H]1[C@@H]2COC(/C=C/C(=O)O)=CC2=CC(=O)[C@@]1(C)O,inactive
7,Cc1cc(O)cc(O)c1C(=O)O[C@]1(C)C(=O)C=C2C=C(/C=C/CO)OC=C2C1=O,inactive
8,Cc1cc(O)cc(O)c1C(=O)O[C@H]1[C@@H]2COC(/C=C/CO)=CC2=CC(=O)[C@@]1(C)O [PINOPHILIN B],inactive
9,Cc1cc(O)cc(O)c1C(=O)O[C@H]1[C@@H]2COC(/C=C/C=O)=CC2=CC(=O)[C@@]1(C)O,inactive
10,C/C=C/C1=CC2=CC(=O)[C@@](C)(O)[C@@H](OC(=O)c3c(C)cc(O)cc3O)[C@@H]2CO1,inactive
11,Cc1cc(O)cc(O)c1C(=O)O[C@H]1C2=COC(/C=C/CO)=CC2=CC(=O)[C@@]1(C)O,inactive

# Tested on: K562
# Assay: Cytotoxicity against human K562 cells by MTT assay
# Assay type: functional, cell-based
# Procedure, shortened: as §2
row,SMILES,Activity
1,Cc1cc(O)cc(O)c1C(=O)O[C@H]1[C@@H]2COC(/C=C/[C@H](C)O)=CC2=CC(=O)[C@@]1(C)O,inactive
2,C/C=C/C1=CC2=CC(=O)[C@@](C)(OC(=O)c3c(C)cc(O)cc3O)C(=O)C2=CO1,inactive
3,COC(=O)C1=CC2=CC(=O)[C@@](C)(O)[C@@H](OC(=O)c3c(C)cc(O)cc3O)[C@@H]2CO1,inactive
4,COC(=O)CCC1=CC2=CC(=O)[C@@](C)(O)[C@@H](OC(=O)c3c(C)cc(O)cc3O)[C@@H]2CO1,inactive
5,COC(OC)C1=CC2=CC(=O)[C@@](C)(O)[C@@H](OC(=O)c3c(C)cc(O)cc3O)[C@@H]2CO1,inactive
6,Cc1cc(O)cc(O)c1C(=O)O[C@H]1[C@@H]2COC(/C=C/C(=O)O)=CC2=CC(=O)[C@@]1(C)O,inactive
7,Cc1cc(O)cc(O)c1C(=O)O[C@]1(C)C(=O)C=C2C=C(/C=C/CO)OC=C2C1=O,inactive
8,Cc1cc(O)cc(O)c1C(=O)O[C@H]1[C@@H]2COC(/C=C/CO)=CC2=CC(=O)[C@@]1(C)O [PINOPHILIN B],inactive
9,Cc1cc(O)cc(O)c1C(=O)O[C@H]1[C@@H]2COC(/C=C/C=O)=CC2=CC(=O)[C@@]1(C)O,inactive
10,C/C=C/C1=CC2=CC(=O)[C@@](C)(O)[C@@H](OC(=O)c3c(C)cc(O)cc3O)[C@@H]2CO1,inactive
11,Cc1cc(O)cc(O)c1C(=O)O[C@H]1C2=COC(/C=C/CO)=CC2=CC(=O)[C@@]1(C)O,inactive

# Tested on: HeLa
# Assay: Cytotoxicity against human HeLa cells by SRB assay
# Assay type: functional, cell-based
# Procedure, shortened: as §2
row,SMILES,Activity
1,Cc1cc(O)cc(O)c1C(=O)O[C@H]1[C@@H]2COC(/C=C/[C@H](C)O)=CC2=CC(=O)[C@@]1(C)O,inactive
2,C/C=C/C1=CC2=CC(=O)[C@@](C)(OC(=O)c3c(C)cc(O)cc3O)C(=O)C2=CO1,inactive
3,COC(=O)C1=CC2=CC(=O)[C@@](C)(O)[C@@H](OC(=O)c3c(C)cc(O)cc3O)[C@@H]2CO1,inactive
4,COC(=O)CCC1=CC2=CC(=O)[C@@](C)(O)[C@@H](OC(=O)c3c(C)cc(O)cc3O)[C@@H]2CO1,inactive
5,COC(OC)C1=CC2=CC(=O)[C@@](C)(O)[C@@H](OC(=O)c3c(C)cc(O)cc3O)[C@@H]2CO1,inactive
6,Cc1cc(O)cc(O)c1C(=O)O[C@H]1[C@@H]2COC(/C=C/C(=O)O)=CC2=CC(=O)[C@@]1(C)O,inactive
7,Cc1cc(O)cc(O)c1C(=O)O[C@]1(C)C(=O)C=C2C=C(/C=C/CO)OC=C2C1=O,inactive
8,Cc1cc(O)cc(O)c1C(=O)O[C@H]1[C@@H]2COC(/C=C/CO)=CC2=CC(=O)[C@@]1(C)O [PINOPHILIN B],inactive
9,Cc1cc(O)cc(O)c1C(=O)O[C@H]1[C@@H]2COC(/C=C/C=O)=CC2=CC(=O)[C@@]1(C)O,inactive
10,C/C=C/C1=CC2=CC(=O)[C@@](C)(O)[C@@H](OC(=O)c3c(C)cc(O)cc3O)[C@@H]2CO1,inactive
11,Cc1cc(O)cc(O)c1C(=O)O[C@H]1C2=COC(/C=C/CO)=CC2=CC(=O)[C@@]1(C)O,inactive

# Tested on: A549
# Assay: Cytotoxicity against human A549 cells by SRB assay
# Assay type: functional, cell-based
# Procedure, shortened: as §2
row,SMILES,Activity
1,Cc1cc(O)cc(O)c1C(=O)O[C@H]1[C@@H]2COC(/C=C/[C@H](C)O)=CC2=CC(=O)[C@@]1(C)O,inactive
2,C/C=C/C1=CC2=CC(=O)[C@@](C)(OC(=O)c3c(C)cc(O)cc3O)C(=O)C2=CO1,inactive
3,COC(=O)C1=CC2=CC(=O)[C@@](C)(O)[C@@H](OC(=O)c3c(C)cc(O)cc3O)[C@@H]2CO1,inactive
4,COC(=O)CCC1=CC2=CC(=O)[C@@](C)(O)[C@@H](OC(=O)c3c(C)cc(O)cc3O)[C@@H]2CO1,inactive
5,COC(OC)C1=CC2=CC(=O)[C@@](C)(O)[C@@H](OC(=O)c3c(C)cc(O)cc3O)[C@@H]2CO1,inactive
6,Cc1cc(O)cc(O)c1C(=O)O[C@H]1[C@@H]2COC(/C=C/C(=O)O)=CC2=CC(=O)[C@@]1(C)O,inactive
7,Cc1cc(O)cc(O)c1C(=O)O[C@]1(C)C(=O)C=C2C=C(/C=C/CO)OC=C2C1=O,inactive
8,Cc1cc(O)cc(O)c1C(=O)O[C@H]1[C@@H]2COC(/C=C/CO)=CC2=CC(=O)[C@@]1(C)O [PINOPHILIN B],inactive
9,Cc1cc(O)cc(O)c1C(=O)O[C@H]1[C@@H]2COC(/C=C/C=O)=CC2=CC(=O)[C@@]1(C)O,inactive
10,C/C=C/C1=CC2=CC(=O)[C@@](C)(O)[C@@H](OC(=O)c3c(C)cc(O)cc3O)[C@@H]2CO1,inactive
11,Cc1cc(O)cc(O)c1C(=O)O[C@H]1C2=COC(/C=C/CO)=CC2=CC(=O)[C@@]1(C)O,inactive
